The test system of assay [1] is Trypanosoma brucei. As to the kind of experiment: Antitrypanosomal activity against Trypanosoma brucei 427 assessed as parasite growth inhibition after 48 hrs. Type of assay: functional, organism-based. The following applies: Trypanosoma brucei, 427, 48 h.
Assay [2] concerns the target Glutamate NMDA receptor. As to the kind of experiment: Antagonist activity against NMDA receptor in rat cerebellar granule neurons assessed as inhibition of NMDA -induced increase in intracellular calcium level by Fura-2 AM dye based fluorimetry. Type of assay: functional, cell-based. Put shortly: (§1)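 Primary cerebellar granule neurons were grown on poly-L-lysine-coated glass coverslips and used after 7–14 days in vitro. Cells were loaded with 6 μM Fura-2 AM for 45 min. Fluorometry was done in Locke-Hepes buffer at 37 °C with mild agitation, recorded over 1200 s. Cells were stimulated with NMDA or glutamate at 100 μM plus 10 μM glycine. Test compound was then added at cumulative rising concentrations. IC50 came from variable-slope nonlinear regression of % inhibition. Values are means ± SEM, n ≥ 3 separate experiments on three culture batches.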
In general terms: Calcium flux is commonly read through the fluorescence of an indicator in the cells.

Assay [3] in a line: Antagonist activity against glutamate receptor in rat cerebellar granule neurons assessed as inhibition of glutamate-induced increase in intracellular calcium level by Fura-2 AM dye based fluorimetry. The class given is functional, cell-based. Put shortly: as §1
Assay [4] concerns Human alphaherpesvirus 2. As to the kind of experiment: Antiviral activity against HSV2 assessed as inhibition of viral replication. The class given is functional, organism-based. Put shortly:
(§2)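 Cell-culture virus replication assays. Inhibition of viral replication and compound cytotoxicity were scored by microscopic examination, then confirmed by a colorimetric MTS cell viability assay.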

In assay [5] the test system is Human respirovirus 3. As to the kind of experiment: Antiviral activity against parainfluenza virus 3 assessed as inhibition of viral replication. Type of assay: functional, organism-based. Put shortly:
as §2

Assay [6] relates to Coxsackievirus B4. As to the kind of experiment: Antiviral activity against Coxsackievirus B4 assessed as inhibition of viral replication. The class given is functional, organism-based. The gist of the method:
as §2

The test system of assay [7] is Sindbis virus. The experiment in a line: Antiviral activity against Sindbis virus assessed as inhibition of viral replication. The class given is functional, organism-based. Put shortly: as §2
Assay [8] concerns Respiratory syncytial virus. The experiment in a line: Antiviral activity against Respiratory syncytial virus assessed as inhibition of viral replication. The class given is functional, organism-based. The gist of the method: as §2
The test system of assay [9] is Vesicular stomatitis virus. The experiment in a line: Antiviral activity against Vesicular stomatitis virus assessed as inhibition of viral replication. The class given is functional, organism-based. Put shortly: (§3)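 Cell-culture virus replication assay. Inhibition of virus-induced effects and compound cytotoxicity were scored by microscopic examination and confirmed by colorimetric MTS cell-viability readout.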

Assay [10] deals with Influenza A virus. As to the kind of experiment: Antiviral activity against Influenza A virus (A/Puerto Rico/8/34(H1N1)) assessed as inhibition of viral replication. Type of assay: functional, organism-based. The settings on record: A/Puerto Rico/8/1934(H1N1). The gist of the method: as §3
Assay [11] relates to Feline coronavirus. The experiment in a line: Antiviral activity against Feline coronavirus assessed as inhibition of viral replication. The class given is functional, organism-based. The gist of the method:
as §2

Assay [12] has as its system Influenza A virus H3N2. The experiment in a line: Antiviral activity against Influenza A virus (A/Hong Kong/7/1987(H3N2)) assessed as inhibition of viral replication. Type of assay: functional, organism-based. The gist of the method:
as §3

The subject of assay [13] is Punta Toro virus. The experiment in a line: Antiviral activity against Punta Toro virus assessed as inhibition of viral replication. Type of assay: functional, organism-based. The gist of the method: as §2
Assay [14] deals with Mammalian orthoreovirus 1. As to the kind of experiment: Antiviral activity against Reovirus 1 assessed as inhibition of viral replication. The class given is functional, organism-based. The gist of the method: as §2
Assay [15] deals with Influenza B virus. As to the kind of experiment: Antiviral activity against Influenza B virus (B/Hong Kong/05/1972) assessed as inhibition of viral replication. The class given is functional, organism-based. The gist of the method:
as §3

Assay [16] concerns Vaccinia virus. The experiment in a line: Antiviral activity against Vaccinia virus assessed as inhibition of viral replication. The class given is functional, organism-based. The following applies: Orthopoxvirus vaccinia. Put shortly: as §3
For assay [17], the system named is Human alphaherpesvirus 1. As to the kind of experiment: Antiviral activity against HSV1 assessed as inhibition of viral replication. Type of assay: functional, organism-based. Put shortly:
as §2

Assay [18] concerns Trypanosoma brucei. The experiment in a line: Antitrypanosomal activity against Trypanosoma brucei 427 assessed as parasite growth inhibition up to 5 mg/mL after 48 hrs. Type of assay: functional, organism-based.

Active and inactive are the calls of the source. No cut-off for these calls is given here.

The IC90 is the concentration needed for an effect of 90%. Usually IC50 stands for the midpoint of a concentration-inhibition curve.

Regarding `CC(N)C12CC3CC(CC(C3)C1)C2` (stereo not given) [RIMANTADINE], the IC90 in [1] came to 14 µM.
On to `CCN(CC)C12CC3CC(CC(CC)(C3)O1)C2`, for which the IC50 in [2] is 14 µM; in assay [3] it was 22 µM.
The like results for `CC12CC3CC(C1)CC(N)(C3)O2` were, in that order, greater than 200 µM and greater than 500 µM.
Turning to `CCC12CC3CC(C1)CC(NC)(C3)O2`, the outcome in [4], in assay [5], in assay [6], in [7], in [8] and in [9] was inactive. Besides, the result in assay [10], in assay [11], in [12], in assay [13], in [14] and in [15] was inactive. In addition, the outcome in assay [16] and in [17] was inactive. The figures for the 50% inhibitory concentration (IC50) in [2] and in [3] were 32 µM and 108 µM, respectively.
For the compound `CN(C)C12CC3CC(CC(C)(C3)O1)C2`, the IC50 in assay [1] is 3.97 µM; in assay [2], greater than 200 µM; in assay [3] it was greater than 500 µM. Moreover, the IC90 in assay [1] was found to be 6.82 µM.
As to `NNC12CC3CC(C1)CC(c1ccccc1)(C3)O2`, in assay [3], the IC50 is greater than 500 µM.
Still for that read-out and setting: the figure for `CCC12CC3CC(C1)CC(NN)(C3)O2` is greater than 500 µM.
As to `c1ccc(CCNC23CC4CC(CC(C4)O2)C3)cc1`, in [18], the result was inactive. Also, the IC50 in [2] was greater than 200 µM; in assay [3] it was greater than 500 µM.
The matching figures for `CN(Cc1ccccc1)C12CC3CC(CC(C3)O1)C2`: “inactive”, greater than 200 µM and greater than 500 µM.
The like results for `c1ccc(CN(Cc2ccccc2)C23CC4CC(CC(C4)O2)C3)cc1` were, in that order, “inactive”, greater than 200 µM and greater than 500 µM.
Regarding `CNC12CC3CC(CC(C3)O1)C2`, the outcome in [4], in assay [5], in [6], in [18], in assay [7] and in [8] was inactive. Also, the result in [9], in [10], in [11], in [12], in assay [13] and in assay [14] was inactive. The outcome in [15], in [16] and in [17] was inactive. Also, the 50% inhibitory concentration (IC50) was greater than 200 µM in [2] and greater than 500 µM in assay [3].
As to `NC12CC3CC(CC(C3)C1)C2` [AMANTADINE], the IC50 in [1] was greater than 130 µM.
Take `CCC12CC3CC(C1)CC(N(C)C)(C3)O2`: the IC50 in [1] was 10.9 µM; in assay [2] it was 55 µM; in assay [3] it was 106 µM. The IC90 in assay [1] amounted to 15.5 µM.
As to `CCC12CC3CC(CC(N)(C3)O1)C2`, the IC50 in assay [2] worked out at 83 µM; in [3] it was 223 µM.
As for `CCC12CC3CC(C1)CC(NCc1ccccc1)(C3)O2`, the IC50 in [2] was greater than 200 µM; in [3], greater than 500 µM.
For the compound `c1ccc(CNC23CC4CC(CC(C4)O2)C3)cc1`, the outcome in assay [4], in assay [5], in assay [6], in [18], in assay [7] and in [8] was inactive. Moreover, the outcome in assay [9], in assay [10], in assay [11], in assay [12], in [13] and in assay [14] was inactive. Besides, the result in assay [15], in assay [16] and in assay [17] was inactive. In addition, the IC50 was greater than 200 µM in assay [2] and greater than 500 µM in assay [3].
As for `CN(CCc1ccccc1)C12CC3CC(CC(C3)O1)C2`, the result in assay [18] was inactive. For the same compound, the IC50 in assay [2] is greater than 200 µM; in assay [3], greater than 500 µM.
As to `NC12CC3CC(C1)CC(c1ccccc1)(C3)O2`, the outcome in assay [4], in [5], in assay [6], in assay [7], in assay [8] and in assay [9] was inactive. Besides, the outcome in assay [10], in [11], in assay [12], in [13], in assay [14] and in [15] was inactive. For the same compound, the outcome in assay [16] and in [17] was inactive. The IC50 in [2] came to 226 µM; in [3], 350 µM.
In the case of `CC12CC3CC(C1)CC(NN)(C3)O2`, the IC50 is greater than 200 µM in assay [2] and greater than 500 µM in [3].
As for `NC12CC3CC(C1)CC(C1CCCCC1)(C3)O2`, the result in [4], in assay [5], in assay [6], in [7], in assay [8] and in assay [9] was inactive. The result in assay [10], in assay [11], in [12], in [13], in [14] and in [15] was inactive. Further, the outcome in assay [16] and in assay [17] was inactive. For the same compound, the IC50 in assay [2] was 94 µM; in assay [3], greater than 500 µM.
On to `NC12CC3CC(CC(C3)O1)C2`, for which the outcome in [4], in [5], in assay [6], in assay [18], in [7] and in [8] was inactive. Besides, the result in assay [9], in [10], in [11], in assay [12], in [13] and in assay [14] was inactive. Also, the outcome in assay [15], in assay [16] and in [17] was inactive. Further, the IC50 is greater than 200 µM in assay [2] and greater than 500 µM in [3].
Regarding `CCC12CC3CC(C1)CC(N(C)Cc1ccccc1)(C3)O2`, the results for the IC50 in [2] and in assay [3] were greater than 200 µM and greater than 500 µM, respectively.
